Laboratory results from article PMC8645912 (ESMO Open, 2021).
“And” between values parts separate entries of the source, which are not always exact repeats. Identical values can stand only once. Like-named read-outs stand apart in the source and are kept apart here. Values belong to the compound of their own block, whether it stands above or below them.

How the values were obtained:
[1] = test system: metastatic renal cell carcinoma; settings: mRCC; cited from earlier work
[2] = test system: metastatic renal cell carcinoma; settings: METEOR trial; cited from earlier work
[3] = cited from earlier work
[4] = test system: metastatic renal cell carcinoma; settings: CABOSUN trial, cited from earlier work
[5] = Cabozantinib plasma PK monitoring; assay type: in vivo, human
[6] = cited from earlier work; remark: listed apart in the source
[7] = test system: metastatic renal cell carcinoma; settings: CheckMate 9ER PK/PD study, Cavg up to day 1 of cycle 7; cited from earlier work
[8] = assay type: in vivo, human; settings: for AUC: human, plasma, oral
[9] = cited from earlier work; remark: listed apart in the source
[10] = test system: metastatic renal cell carcinoma; assay: PK/PD relation for efficacy: cabozantinib PK at progressive disease; assay type: in vivo, human
[11] = as above; assay type: in vivo, human; settings: human, plasma, oral
[12] = Adverse events in the study cohort; assay type: in vivo, human
How it was run: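 Clinical examination and blood tests every 4-6 weeks. Adverse events graded by CTCAE v5.0. Relevant toxicity defined as grade 3-4, or grade 2 requiring dose reduction or discontinuation. Each patient counted once for toxicity.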

[13] = patients with relevant toxicity
[14] = patients without relevant toxicity
[15] = SD/PR patients (disease control)
[16] = patients with progressive disease (PD)
[17] = most frequent G3 toxicities, of the 30 patients
[18] = of the 30 patients with relevant toxicity

Compound: CNC(=O)c1ccccc1Sc1ccc2c(/C=C/c3ccccn3)n[nH]c2c1 [Axitinib]
AUC at 4 weeks from treatment start associated with better OS and PFS [1]: > 300 ng·h/mL and 154 to 620 ng·h/mL
Css,trough associated with longer OS [1]: • >5 ng/ml associated with longer OS
Css,trough associated with ≥G2 asthenia [1]: > 7.1 ng/mL

Compound: Cc1ccc(Nc2nccc(N(C)c3ccc4c(C)n(C)nc4c3)n2)cc1S(N)(=O)=O [Pazopanib]
Css,trough associated with PD [1]: < 15 µg/mL
Css,trough associated with PR/SD [1]: ≥ 15 µg/mL
Css,trough associated with longer PFS and greater tumor shrinkage [1]: ≥ 20.5 µg/mL

Compound: CCN(CC)CCNC(=O)c1c(C)[nH]c(/C=C2\C(=O)Nc3ccc(F)cc32)c1C [Sunitinib]
AUCss and efficacy [1]: • Lower in PD patients compared with AUCss at treatment start.
AUCss associated with higher grade 3-4 toxicity [1]: • >2150 ng/ml/h higher grade 3-4 toxicity
Css,trough associated with longer PFS and TTF [1]: < 100 ng/mL
Css,trough associated with worse outcomes [1]: > 100 ng/mL

Mean Ctrough at 40 mg daily (SD) ([5]; 40 mg daily): 565 (283) ng/ml
Median Ctrough at 40 mg daily (IQR) ([5]; 40 mg daily): 477 (366-649) ng/ml
Mean Ctrough at 60 mg daily (SD) ([5]; 60 mg daily): 667 (375) ng/ml
Median Ctrough at 60 mg daily (IQR) ([5]; 60 mg daily): 564 (402-777) ng/ml
AUC ([5]; human, plasma, oral, Mean AUC (SD), whole population, from population PK model): 20900 ng·h/mL
Median measured cabozantinib plasma concentration ([5]; median daily dose 40 mg, median time 38 weeks): 500 ng/mL
Median Ctrough (IQR) ([5]; whole population): 500.2 (365.5-742.5) ng/ml
Mean Cmeas (measured blood concentration) ([5]; whole population, 76 mRCC patients, steady state, at least 8 h from last dose): 598.3 ng/mL
Mean Ctrough (SD) ([5]; whole population, Ctrough estimated from Cmeas by formula): 597.7 ng/ml and 597.7 (363.9) ng/ml
Mean Cl/F (SD) ([5]; whole population, from population PK model): 2.5 L/h
Mean Cl/F (SD) [10, 15]: 2.01 L/h
Mean Ctrough (SD) [10, 15]: 788.5 ng/mL
Median Cl/F (IQR) [10, 15]: 2.9 L/h
Mean Cl/F (SD) [10, 16]: 2.86 L/h
Mean Ctrough (SD) [10, 16]: 465.6 ng/mL
Median Cl/F (IQR) [10, 16]: 2 L/h
Median Ctrough (IQR) [10, 16]: 406 ng/mL
AUC ([11]; Mean AUC (SD), SD/PR patients (disease control)): 24600 ng·h/mL
AUC ([11]; Mean AUC (SD), patients with progressive disease (PD)): 17700 ng·h/mL
AUC ([11]; Median AUC (IQR), SD/PR patients (disease control)): 20000 ng·h/mL
AUC ([11]; Median AUC (IQR), patients with progressive disease (PD)): 16000 ng·h/mL
Compound: COc1cc2nccc(Oc3ccc(NC(=O)C4(C(=O)Nc5ccc(F)cc5)CC4)cc3)c2cc1OC [cabozantinib]
Dose reduction (DR) rate [2]: 60%
Drug discontinuation (DD) rate [2]: 9%
Grade 3-4 adverse event rate [2]: 74%
PFS, ORR and OS versus everolimus [2]: superiority over everolimus
Effect of PPI administration on cabozantinib efficacy and clinical PK [3]: no relevant effect
PFS and ORR versus first-line standard sunitinib ([4]; first-line mRCC): superior to first-line standard sunitinib
Dose reduction (DR) rate [4]: 46%
Drug discontinuation (DD) rate [4]: 16%
Grade 3-4 adverse event rate [4]: 67%
Biopharmaceutics Classification System class [6]: Class II
Cellular permeability in vivo [6]: high
Effect of average cabozantinib concentration (Cavg) on PFS [7]: no effect
Ctrough threshold to detect relevant toxicity ([8]; ROC curve): 617.7 ng/mL
AUC ([8]; Mean AUC (SD), patients with relevant toxicity): 28600 ng·h/mL
AUC ([8]; Mean AUC (SD), patients without relevant toxicity): 19800 ng·h/mL
AUC ([8]; Median AUC (IQR), patients with relevant toxicity): 21000 ng·h/mL
AUC ([8]; Median AUC (IQR), patients without relevant toxicity): 16000 ng·h/mL
Cmeas [8, 13]: 732 ng/mL
Median Ctrough (IQR) [8, 13]: 693 ng/mL
Mean Ctrough (SD) ([8]; patients with relevant toxicity (G3-4, or G2 requiring DR or DD)): 950.2 ng/mL
Cmeas [8, 14]: 531 ng/mL
Mean Ctrough (SD) [8, 14]: 574.1 ng/mL
Median Ctrough (IQR) [8, 14]: 521 ng/mL
Individual predicted average cabozantinib concentration at steady state ([9]; 20 mg daily): 375 ng/mL
Individual predicted average cabozantinib concentration at steady state ([9]; 40 mg daily): 750 ng/mL
Individual predicted average cabozantinib concentration at steady state ([9]; 60 mg daily): 1125 ng/mL
Cl/F, patients with a lower Cl/F ([9]; after oral administration): 1.3 L/h
Cl/F, patients with a standard Cl/F ([9]; after oral administration): 2.3 L/h
Number of PR observed ([10]; RECIST 1.1): 7 patients
Ctrough threshold to detect disease progression (drug efficacy threshold) ([10]; ROC curve): 536.8 ng/mL
Proposed target Ctrough for efficacy in TDM ([10]; mRCC, real-life TDM): > 530 ng/mL
Number of patients with progressive disease ([10]; of 76 patients, RECIST 1.1, at data cut-off): 35 patients and 34 patients
Patients with PR observed ([10]; of patients, RECIST 1.1): 9.2%
G3 cutaneous rash [12, 17]: 16.7%
G3 hand-foot syndrome (HFS) [12, 17]: 26.7%
G3 hypertension [12, 17]: 50%
G3 vomiting [12, 17]: 10%
Number of patients who experienced a relevant toxicity ([12]; of 76 patients, at data cut-off): 30 patients
Patients with G2 event requiring a dose reduction (DR) [12, 18]: 20%
Patients with G2 event requiring a drug discontinuation (DD) [12, 18]: 26.7%
Patients with at least one G2 event requiring a DD or a DR [12, 18]: 46.7%
Patients with at least one G3 toxicity [12, 18]: 53.3%
G4 toxicity ([12]; study cohort): No patient
